{"source": "ChEMBL document CHEMBL1145913", "about": "“Synthesis and evaluation of imidazole acetic acid inhibitors of activated thrombin-activatable fibrinolysis inhibitor as novel antithrombotics” (J Med Chem, 2003)", "key": {"[1]": {"assay": "In vitro inhibition of purified Carboxypeptidase N (CPN) by spectrophotometric assay"}, "[2]": {"assay": "Concentration of compound that gives 50% of the maximum acceleration of lysis was determined by clot lysis assay using human plasma", "format": "functional"}, "[3]": {"target": "Carboxypeptidase B2 (Homo sapiens) (UniProt Q96IY4)", "assay": "In vitro inhibition of activated thrombin-activatable fibrinolysis inhibitor (TAFIa) was determined by ECL enzyme assay"}, "[4]": {"assay": "In vitro inhibition of thrombin-activatable fibrinolysis was determined against TAFIa enzyme by ECL assay"}, "[5]": {"assay": "Volume of distribution in rat", "format": "ADME, organism-based", "settings": "in vivo, read-out: Vdss"}, "[6]": {"assay": "Volume of distribution in rhesus", "format": "ADME, organism-based, Macaca mulatta", "settings": "rhesus monkey, in vivo; read-out: Vdss"}, "[7]": {"assay": "Half life in rat", "format": "ADME, organism-based", "settings": "in vivo"}, "[8]": {"assay": "Tested in vivo for time-to-occlusion in carotid artery of african green monkey when administered at a dose of 0.1 mg/kg iv bolus + 0.03 mg/(kg.min) continuous infusion", "format": "functional, Cercopithecidae"}, "[9]": {"assay": "Tested in vivo for time-to-occlusion in carotid artery of african green monkey when administered along with saline", "format": "functional, Cercopithecidae"}, "[10]": {"assay": "Tested in vivo for time-to-occlusion in carotid artery of african green monkey when administered at a dose of 0.05 mg/kg iv bolus + 0.02 mg/(kg.min) continuous infusion", "format": "functional, Cercopithecidae"}, "[11]": {"assay": "Tested in vivo for time-to-occlusion in jugular vein of african green monkey when administered at a dose of 0.03 mg/kg iv bolus + 0.01 mg/(kg.min) continuous infusion", "format": "functional, Cercopithecidae", "outline": "(§1)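 African green monkey jugular vein model. Time-to-occlusion is recorded during iv bolus plus continuous infusion for 300 min; vehicle-treated animals are included.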"}, "[12]": {"assay": "Tested in vivo for bleeding time in african green monkey when administered at a dose of 0.3 mg/kg iv bolus + 0.1 mg/(kg.min) continuous infusion", "format": "functional, Cercopithecidae", "outline": "(§2)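 African green monkeys receive an iv bolus and then continuous infusion for 300 min, or vehicle. Template bleeding time is measured.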"}, "[13]": {"assay": "Tested in vivo for time-to-occlusion in carotid artery of african green monkey when administered at a dose of 0.3 mg/kg iv bolus + 0.1 mg/(kg.min) continuous infusion", "format": "functional, Cercopithecidae"}, "[14]": {"assay": "Half life in rhesus", "format": "ADME, organism-based, Macaca mulatta", "settings": "rhesus monkey, in vivo"}, "[15]": {"assay": "Bioavailability in rhesus", "format": "ADME, organism-based, Macaca mulatta", "settings": "rhesus monkey, in vivo"}, "[16]": {"assay": "Tested in vivo for time-to-occlusion in carotid artery of african green monkey when administered at a dose of 0.03 mg/kg iv bolus + 0.01 mg/(kg.min) continuous infusion", "format": "functional, Cercopithecidae"}, "[17]": {"assay": "Clearance in dog", "format": "ADME, organism-based, Canis lupus familiaris", "settings": "in vivo"}, "[18]": {"assay": "Tested in vivo for bleeding time in african green monkey when administered at a dose of 0.05 mg/kg iv bolus + 0.02 mg/(kg.min) continuous infusion", "format": "functional, Cercopithecidae", "outline": "as §2"}, "[19]": {"assay": "Tested in vivo for time-to-occlusion in jugular vein of african green monkey when administered at a dose of 0.3 mg/kg iv bolus + 0.1 mg/(kg.min) continuous infusion", "format": "functional, Cercopithecidae", "outline": "as §1"}, "[20]": {"assay": "Half life in dog", "format": "ADME, organism-based, Canis lupus familiaris", "settings": "in vivo"}, "[21]": {"assay": "Tested in vivo for bleeding time in african green monkey when administered along with saline", "format": "functional, Cercopithecidae", "outline": "as §2"}, "[22]": {"assay": "Clearance in rat", "format": "ADME, organism-based", "settings": "in vivo"}, "[23]": {"assay": "Clearance in rhesus", "format": "ADME, organism-based, Macaca mulatta", "settings": "rhesus monkey, in vivo"}, "[24]": {"assay": "Tested in vivo for time-to-occlusion in jugular vein of african green monkey when administered at a dose of 0.05 mg/kg iv bolus + 0.02 mg/(kg.min) continuous infusion", "format": "functional, Cercopithecidae", "outline": "as §1"}, "[25]": {"assay": "Tested in vivo for bleeding time in african green monkey when administered at a dose of 0.03 mg/kg iv bolus + 0.01 mg/(kg.min) continuous infusion", "format": "functional, Cercopithecidae", "outline": "as §2"}, "[26]": {"assay": "Bioavailability in rat", "format": "ADME, organism-based", "settings": "in vivo"}, "[27]": {"assay": "Tested in vivo for time-to-occlusion in jugular vein of african green monkey when administered at a dose of 0.1 mg/kg iv bolus + 0.03 mg/(kg.min) continuous infusion", "format": "functional, Cercopithecidae", "outline": "as §1"}, "[28]": {"assay": "Bioavailability in dog", "format": "ADME, organism-based, Canis lupus familiaris", "settings": "in vivo"}, "[29]": {"assay": "Tested in vivo for bleeding time in african green monkey when administered at a dose of 0.1 mg/kg iv bolus + 0.03 mg/(kg.min) continuous infusion", "format": "functional, Cercopithecidae", "outline": "as §2"}, "[30]": {"assay": "Volume of distribution in dog", "format": "ADME, organism-based, Canis lupus familiaris", "settings": "in vivo, read-out: Vdss"}, "[31]": {"assay": "Tested in vivo for time-to-occlusion in jugular vein of african green monkey when administered along with saline", "format": "functional, Cercopithecidae", "outline": "as §1"}}}
{"molecule": "CCCCn1cnc(C(Cc2ccc(N)nc2)C(=O)O)c1", "note": "(centres undefined)", "values": [{"measurement": "IC50", "setting": "[1]", "result": "> 50", "unit": "µM"}, {"measurement": "CLT50", "setting": "[2]", "result": 0.15, "unit": "µM"}]}
{"molecule": "O=C(O)CC(Cc1ccccc1)C(=O)O", "note": "(centres undefined)", "values": [{"measurement": "CLT50", "setting": "[2]", "result": ">50", "unit": "µM"}]}
{"molecule": "O=C(O)C(Cc1ccccc1)c1c[nH]cn1", "note": "(centres undefined)", "values": [{"measurement": "IC50", "setting": "[1]", "result": "> 50", "unit": "µM"}, {"measurement": "IC50", "setting": "[3]", "result": "> 100000", "unit": "nM"}, {"measurement": "CLT50", "setting": "[2]", "result": ">50", "unit": "µM"}]}
{"molecule": "Cn1cnc(C(Cc2ccc(N)nc2)C(=O)O)c1", "note": "(centres undefined)", "values": [{"measurement": "IC50", "setting": "[1]", "result": "> 50", "unit": "µM"}, {"measurement": "CLT50", "setting": "[2]", "result": 0.42, "unit": "µM"}]}
{"molecule": "CC(C)n1cnc(C(Cc2ccc(N)nc2)C(=O)O)c1", "note": "(centres undefined)", "values": [{"measurement": "IC50", "setting": "[1]", "result": "> 50", "unit": "µM"}, {"measurement": "CLT50", "setting": "[2]", "result": 1.06, "unit": "µM"}]}
{"molecule": "CCn1cnc(C(Cc2ccc(N)nc2)C(=O)O)c1", "note": "(centres undefined)", "values": [{"measurement": "IC50", "setting": "[1]", "result": "> 50", "unit": "µM"}, {"measurement": "CLT50", "setting": "[2]", "result": 0.65, "unit": "µM"}]}
{"molecule": "Nc1ccc(CC(C(=O)O)c2cn(Cc3ccccc3)cn2)cn1", "note": "(centres undefined)", "values": [{"measurement": "IC50", "setting": "[1]", "result": "> 50", "unit": "µM"}, {"measurement": "IC50", "setting": "[3]", "result": 28, "unit": "nM"}, {"measurement": "CLT50", "setting": "[2]", "result": 0.74, "unit": "µM"}]}
{"molecule": "Nc1ccc(CC(C(=O)O)c2c[nH]cn2)cn1", "note": "(racemic)", "values": [{"measurement": "IC50", "setting": "[4]", "result": 80, "unit": "nM"}, {"measurement": "CLT50", "setting": "[2]", "result": 0.97, "unit": "µM"}]}
{"molecule": "CC(C)CCn1cnc(C(Cc2ccc(N)nc2)C(=O)O)c1", "note": "(racemic)", "values": [{"measurement": "IC50", "setting": "[4]", "result": 5, "unit": "nM"}, {"measurement": "CLT50", "setting": "[2]", "result": 0.12, "unit": "µM"}]}
{"molecule": "Nc1ccc(CC(C(=O)O)c2c[nH]cn2)cn1", "note": "(single isomer, unassigned; (-))", "values": [{"measurement": "IC50", "setting": "[4]", "result": 40, "unit": "nM"}, {"measurement": "CLT50", "setting": "[2]", "result": 0.5, "unit": "µM"}]}
{"molecule": "Nc1ccc(CC(C(=O)O)c2c[nH]cn2)cn1", "note": "(stereo in doubt; 10b(+))", "values": [{"measurement": "IC50", "setting": "[4]", "result": 1800, "unit": "nM"}, {"measurement": "IC50", "setting": "[1]", "result": "> 50", "unit": "µM"}, {"measurement": "CLT50", "setting": "[2]", "result": ">10", "unit": "µM"}]}
{"molecule": "CC(C)CCn1cnc(C(Cc2ccc(N)nc2)C(=O)O)c1", "note": "(stereo in doubt; 10j(-))", "values": [{"measurement": "Vd", "setting": "[5]", "result": 1.36, "unit": "L/kg"}, {"measurement": "Vd", "setting": "[6]", "result": 0.26, "unit": "L/kg"}, {"measurement": "half-life", "setting": "[7]", "result": 66, "unit": "min"}, {"measurement": "TTO", "setting": "[8]", "result": 52, "unit": "min"}, {"measurement": "TTO", "setting": "[9]", "result": 51, "unit": "min"}, {"measurement": "TTO", "setting": "[10]", "result": 62, "unit": "min"}, {"measurement": "TTO", "setting": "[11]", "result": 128, "unit": "min"}, {"measurement": "Bleeding time", "setting": "[12]", "result": 2.9, "unit": "min"}, {"measurement": "TTO", "setting": "[13]", "result": 85, "unit": "min"}, {"measurement": "half-life", "setting": "[14]", "result": 48, "unit": "min"}, {"measurement": "bioavailability", "setting": "[15]", "result": 12, "unit": "%"}, {"measurement": "TTO", "setting": "[16]", "result": 61, "unit": "min"}, {"measurement": "clearance", "setting": "[17]", "result": 6.1, "unit": "mL/min/kg"}, {"measurement": "Bleeding time", "setting": "[18]", "result": 2.2, "unit": "min"}, {"measurement": "TTO", "setting": "[19]", "result": 216, "unit": "min"}, {"measurement": "half-life", "setting": "[20]", "result": 36, "unit": "min"}, {"measurement": "Bleeding time", "setting": "[21]", "result": 2, "unit": "min"}, {"measurement": "clearance", "setting": "[22]", "result": 32, "unit": "mL/min/kg"}, {"measurement": "clearance", "setting": "[23]", "result": 6.1, "unit": "mL/min/kg"}, {"measurement": "TTO", "setting": "[24]", "result": 147, "unit": "min"}, {"measurement": "Bleeding time", "setting": "[25]", "result": 2, "unit": "min"}, {"measurement": "IC50", "setting": "[4]", "result": 2, "unit": "nM"}, {"measurement": "IC50", "setting": "[1]", "result": "> 50", "unit": "µM"}, {"measurement": "bioavailability", "setting": "[26]", "result": 47, "unit": "%"}, {"measurement": "TTO", "setting": "[27]", "result": 171, "unit": "min"}, {"measurement": "bioavailability", "setting": "[28]", "result": 38, "unit": "%"}, {"measurement": "Bleeding time", "setting": "[29]", "result": 2.3, "unit": "min"}, {"measurement": "CLT50", "setting": "[2]", "result": 0.056, "unit": "µM"}, {"measurement": "Vd", "setting": "[30]", "result": 0.28, "unit": "L/kg"}, {"measurement": "TTO", "setting": "[31]", "result": 96, "unit": "min"}]}
